Measurements as given in publication PMC2386079 (Journal of Antimicrobial Chemotherapy, 2008).
Where two headings read alike, the source gives them in different places.

Key:
[1] = tested on: J774 macrophages; assay: release of lactate dehydrogenase; assay type: cell-based, mouse; settings: 24 h incubation, telavancin 90 mg/L, vancomycin 50 mg/L, oritavancin 25 mg/L (human Cmax), controls 5.0 ± 0.2%, n = 3
In short: (§1)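 LDH release into the culture medium was measured after exposure to the test compound to assess pericellular membrane integrity. J774 macrophages were grown in RPMI 1640 and rat embryo fibroblasts in Dulbecco's modified Eagle's medium, both with 10% fetal calf serum.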

[2] = tested on: rat embryo fibroblasts; assay: release of lactate dehydrogenase; assay type: cell-based; settings: 72 h incubation, telavancin 90 mg/L, vancomycin 50 mg/L, oritavancin 25 mg/L (human Cmax), controls 13.4 ± 3.7%, n = 3
In short: as §1

[3] = tested on: J774 macrophages; assay: cellular uptake, accumulation and efflux; assay type: in vitro ADME, mouse
[4] = tested on: rat embryo fibroblasts; assay: cellular uptake; assay type: in vitro ADME; settings: stated for both cell types
[5] = tested on: J774 macrophages; assay: subcellular distribution by cell fractionation and isopycnic centrifugation; assay type: in vitro ADME, mouse; settings: 24 h, 90 mg/L
In short: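 J774 macrophages were exposed 24 h at 37°C to 90 mg/L labelled test compound in 10% serum medium. They were then scraped into 0.25 M sucrose/1 mM EGTA/3 mM imidazole pH 7.4 and homogenised. Low-speed spin gave unbroken cells/nuclei; high-speed spin split granules/membranes from supernatant. The granule fraction was run on an isopycnic sucrose gradient, with densities standardised 1.08–1.21. Radioactivity, protein and marker enzymes were measured, expressed as % recovered per fraction.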

[6] = tested on: J774 macrophages; assay: electron microscopy with morphometric analysis of lysosomal changes, macrophages; assay type: cell-based, mouse; settings: 24 h
[7] = tested on: rat embryo fibroblasts; assay: electron microscopy with morphometric analysis of lysosomal changes, fibroblasts; assay type: cell-based; settings: 72 h
[8] = tested on: J774 mouse macrophages; assay: total phospholipid and cholesterol content, macrophages; assay type: cell-based; settings: 24 h, telavancin 90 mg/L, vancomycin 50 mg/L, oritavancin 25 mg/L, n = 6–8; for total cholesterol content: control 72 ± 3 nmol/mg of protein; for total phospholipid content: control 204 ± 10 nmol/mg of protein
[9] = tested on: rat embryo fibroblasts; assay: total phospholipid and cholesterol content, fibroblasts; assay type: cell-based; settings: 72 h, telavancin 90 mg/L, vancomycin 50 mg/L, oritavancin 25 mg/L, n = 6–8; for total cholesterol content: control 130 ± 16 nmol/mg of protein; for total phospholipid content: control 295 ± 8 nmol/mg of protein
[10] = cited from earlier work
[11] = tested on: J774 macrophages; settings: cited from earlier work; for accumulation level in macrophages: recorded previously in the same conditions (macrophages, 24 h)

Telavancin
release of lactate dehydrogenase [1]: 4.9 ± 1.0% | release of lactate dehydrogenase [2]: 16.9 ± 2.5% | accumulation level in macrophages ([3]; 24 h): ~45 fold | apparent rate of efflux relative to influx (fold lower) ([3]; initial uptake 12 h at 90 mg/L, then drug-free medium for 24 h): ~5.7 fold | uptake rate without serum relative to with serum (fold faster) ([3]; medium not supplemented with calf serum, 5 h, 10–90 mg/L, data not shown): ~ 1.7 fold | clearance rate (abstract) ([3]; stated for both cell types): ~10 mL/g of protein/h | clearance rate (abstract) [4]: ~10 mL/g of protein/h | cell-associated drug recovered in supernatant fraction ([5]; N-acetyl-β-glucosaminidase 6%): 10% | cell-associated drug recovered in unbroken cells/nuclei fraction ([5]; N-acetyl-β-glucosaminidase 27%): 35% | cell-associated drug recovered in granules/membranes fraction ([5]; N-acetyl-β-glucosaminidase 67%): 55% | ultrastructural alterations (electron microscopy) ([6]; J774 macrophages, 90 mg/L): enlargement of lysosomes that were filled with a pleiotropic material | morphometric changes compared with vancomycin ([6]; macrophages, 25 mg/L telavancin vs 50 mg/L vancomycin): changes similar to those seen with 50 mg/L vancomycin | morphometric alterations compared with oritavancin ([6]; macrophages, 90 mg/L telavancin vs 20 mg/L oritavancin): considerably milder than in cells incubated with 20 mg/L oritavancin | ultrastructural alterations (electron microscopy) ([7]; 90 mg/L): enlargement of lysosomes that were filled with a pleiotropic material | morphometric alterations compared with oritavancin ([7]; 90 mg/L telavancin vs 20 mg/L oritavancin): considerably milder than in cells incubated with 20 mg/L oritavancin | morphometric changes compared with vancomycin ([7]; 90 mg/L telavancin vs 50 mg/L vancomycin): changes similar to those seen with 50 mg/L vancomycin | total cholesterol content [8]: slight but not significant increase | total phospholipid content [8]: Neither telavancin nor vancomycin caused detectable increase | total cholesterol content [9]: slight but not significant increase | total phospholipid content [9]: Neither telavancin nor vancomycin caused detectable increase | human Cmax [10]: 90 µg/mL | half-life ([10]; serum, once-daily administration): 7.5 h | cellular concentration in human alveolar macrophages ([10]; within 8–24 h after systemic administration of therapeutic doses): ~ 50 mg/L

CN[C@H](CC(C)C)C(=O)N[C@H]1C(=O)N[C@@H](CC(N)=O)C(=O)N[C@H]2C(=O)N[C@H]3C(=O)N[C@H](C(=O)N[C@H](C(=O)O)c4cc(O)cc(O)c4-c4cc3ccc4O)[C@H](O)c3ccc(c(Cl)c3)Oc3cc2cc(c3O[C@@H]2O[C@H](CO)[C@@H](O)[C@H](O)[C@H]2O[C@H]2C[C@](C)(N)[C@H](O)[C@H](C)O2)Oc2ccc(cc2Cl)[C@H]1O [vancomycin, Vancomycin]
release of lactate dehydrogenase [1]: 5.0 ± 1.5% | release of lactate dehydrogenase [2]: 17.1 ± 1.3% | total cholesterol content [8]: slight but not significant increase | total phospholipid content [8]: Neither telavancin nor vancomycin caused detectable increase | total cholesterol content [9]: slight but not significant increase | total phospholipid content [9]: Neither telavancin nor vancomycin caused detectable increase | accumulation level in macrophages [11]: ~8 fold | human Cmax [10]: 50 µg/mL

Oritavancin
release of lactate dehydrogenase [1]: 15.5 ± 1.5% | release of lactate dehydrogenase [2]: 18.2 ± 3.0% | total cholesterol content [8]: marked, statistically significant increase | total phospholipid content [8]: significant increases | total cholesterol content [9]: marked, statistically significant increase | total phospholipid content [9]: significant increases | initial uptake clearance rate ([11]; J774 macrophages): ~150 µL/mg of protein/h | accumulation level in macrophages [11]: ~370 fold | human Cmax [10]: 25 µg/mL
